Assay results taken from ChEMBL document CHEMBL1138555, “N-acylated and N,N'-diacylated imidazolidine-2-thione derivatives and N,N'-diacylated tetrahydropyrimidine-2(1H)-thione analogues: synthesis and antiproliferative activity” (Eur J Med Chem, 2009).

What was measured:
HCT-116 = test: Growth inhibition of human HCT116 cells after 48 hrs by sulforhodamine B assay; format: functional; conditions: HCT-116, 48 h
Method in brief: (§1)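 NCI screen panel. Five 10-fold concentrations from 10^-4 to 10^-8 M. Exposure for the last 48 h of a 72 h incubation. Growth estimated by sulforhodamine B protein assay. GI50 is the concentration giving 50% growth inhibition. Where that level was not reached or was exceeded, the value is given as above or below the highest or lowest concentration tested.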

EKVX = test: Growth inhibition of human EKVX cells after 48 hrs by sulforhodamine B assay; format: functional; method in brief: as §1
OVCAR-8 = test: Growth inhibition of human OVCAR8 cells after 48 hrs by sulforhodamine B assay; format: functional; conditions: OVCAR-8, 48 h; method in brief: as §1
SK-OV-3 = test: Growth inhibition of human SKOV3 cells after 48 hrs by sulforhodamine B assay; format: functional; conditions: SK-OV-3, 48 h; method in brief: as §1
DU-145 = test: Growth inhibition of human DU145 cells after 48 hrs by sulforhodamine B assay; format: functional; conditions: DU-145, 48 h; method in brief: as §1
MDA-MB-435 = test: Growth inhibition of human MDA-MB-435 cells after 48 hrs by sulforhodamine B assay; format: functional; conditions: MDA-MB-435, 48 h; method in brief: as §1
T47D = test: Growth inhibition of human T47D cells after 48 hrs by sulforhodamine B assay; format: functional
Method in brief: (§2)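 NCI in vitro panel screen. Compounds tested at five 10-fold dilutions, 10^-4 to 10^-8 M. Cells in 96-well plates were exposed for the last 48 h of a 72 h incubation. Viability/growth was read by sulforhodamine B protein assay. GI50 is the concentration giving 50% growth inhibition. Values beyond the tested range are reported as greater or less than the maximum or minimum concentration.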

HOP-62 = test: Growth inhibition of human HOP62 cells after 48 hrs by sulforhodamine B assay; format: functional; conditions: HOP-62, 48 h; method in brief: as §1
MOLT-4 = test: Growth inhibition of human MOLT4 cells after 48 hrs by sulforhodamine B assay; format: functional; conditions: MOLT-4, 48 h; method in brief: as §1
SK-MEL-2 = test: Growth inhibition of human SK-MEL-2 cells after 48 hrs by sulforhodamine B assay; format: functional; conditions: SK-MEL-2, 48 h; method in brief: as §1
HT-29 = test: Growth inhibition of human HT-29 cells after 48 hrs by sulforhodamine B assay; format: functional; conditions: HT-29, 48 h; method in brief: as §1
SR = test: Growth inhibition of human SR cells after 48 hrs by sulforhodamine B assay; format: functional; method in brief: as §2
M14 = test: Growth inhibition of human M14 cells after 48 hrs by sulforhodamine B assay; format: functional; conditions: M14, 48 h; method in brief: as §1
SK-MEL-5 = test: Growth inhibition of human SK-MEL-5 cells after 48 hrs by sulforhodamine B assay; format: functional; conditions: SK-MEL-5, 48 h; method in brief: as §1
786-0 = test: Growth inhibition of human 786-0 cells after 48 hrs by sulforhodamine B assay; format: functional; conditions: 786-0, 48 h; method in brief: as §1
COLO 205 = test: Growth inhibition of human COLO205 cells after 48 hrs by sulforhodamine B assay; format: functional; conditions: COLO 205, 48 h; method in brief: as §1
HOP-92 = test: Growth inhibition of human HOP92 cells after 48 hrs by sulforhodamine B assay; format: functional; conditions: HOP-92, 48 h; method in brief: as §1
[1] = Growth inhibition of human […] cells after 48 hrs by sulforhodamine B assay; format: functional; method in brief: as §1
NCI-H322M = test: Growth inhibition of human NCI-H322M cells after 48 hrs by sulforhodamine B assay; format: functional; method in brief: as §1
UO-31 = test: Growth inhibition of human UO31 cells after 48 hrs by sulforhodamine B assay; format: functional; conditions: UO-31, 48 h; method in brief: as §2
RXF 393 = test: Growth inhibition of human RXF393 cells after 48 hrs by sulforhodamine B assay; format: functional; conditions: RXF 393, 48 h; method in brief: as §1
HCT-15 = test: Growth inhibition of human HCT15 cells after 48 hrs by sulforhodamine B assay; format: functional; conditions: HCT-15, 48 h; method in brief: as §1
Malme-3M = test: Growth inhibition of human MALME-3M cells after 48 hrs by sulforhodamine B assay; format: functional; method in brief: as §1
MT4 = test: Antiproliferative activity against human MT4 cells assessed as reduction of growth by MTT assay; format: functional, cell-based
Method in brief: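 MT-4 lymphoblastoid T cells (ATCC) in RPMI 1640 with 10% FCS, penicillin/streptomycin, checked for mycoplasma. 1 × 10⁴ mock-infected cells per well with serial dilutions from a 100 mM DMSO stock. Incubated 4 days at 37 °C, viable cells counted by MTT. IC50 versus untreated controls by linear regression. Mean of three separate experiments.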

PC-3 = test: Growth inhibition of human PC3 cells after 48 hrs by sulforhodamine B assay; format: functional; conditions: PC-3, 48 h; method in brief: as §1
NCI-H23 = test: Growth inhibition of human NCI-H23 cells after 48 hrs by sulforhodamine B assay; format: functional; conditions: NCI-H23, 48 h; method in brief: as §1
NCI-H522 = test: Growth inhibition of human NCI-H522 cells after 48 hrs by sulforhodamine B assay; format: functional; conditions: NCI-H522, 48 h; method in brief: as §1
UACC-62 = test: Growth inhibition of human UACC62 cells after 48 hrs by sulforhodamine B assay; format: functional; conditions: UACC-62, 48 h; method in brief: as §2
OVCAR-4 = test: Growth inhibition of human OVCAR4 cells after 48 hrs by sulforhodamine B assay; format: functional; conditions: OVCAR-4, 48 h; method in brief: as §1
CCRF-CEM = test: Growth inhibition of human CCRF-CEM cells after 48 hrs by sulforhodamine B assay; format: functional; method in brief: as §1
SNB-75 = test: Growth inhibition of human SNB75 cells after 48 hrs by sulforhodamine B assay; format: functional; conditions: SNB-75, 48 h; method in brief: as §2
LOX IMVI = test: Growth inhibition of human LOXIMVI cells after 48 hrs by sulforhodamine B assay; format: functional; method in brief: as §1
MCF7 = test: Growth inhibition of human MCF7 cells after 48 hrs by sulforhodamine B assay; format: functional; conditions: MCF7, 48 h; method in brief: as §1
KM12 = test: Growth inhibition of human KM12 cells after 48 hrs by sulforhodamine B assay; format: functional; conditions: KM12, 48 h; method in brief: as §1
SF-539 = test: Growth inhibition of human SF539 cells after 48 hrs by sulforhodamine B assay; format: functional; conditions: SF-539, 48 h; method in brief: as §1
BT-549 = test: Growth inhibition of human BT549 cells after 48 hrs by sulforhodamine B assay; format: functional; conditions: BT-549, 48 h; method in brief: as §1
TK-10 = test: Growth inhibition of human TK10 cells after 48 hrs by sulforhodamine B assay; format: functional; conditions: TK-10, 48 h; method in brief: as §2
IGROV-1 = test: Growth inhibition of human IGROV1 cells after 48 hrs by sulforhodamine B assay; format: functional; conditions: IGROV-1, 48 h; method in brief: as §1
SNB-19 = test: Growth inhibition of human SNB19 cells after 48 hrs by sulforhodamine B assay; format: functional; conditions: SNB-19, 48 h; method in brief: as §2
A549 = test: Growth inhibition of human A549 cells after 48 hrs by sulforhodamine B assay; format: functional; conditions: A549, 48 h; method in brief: as §1
ACHN = test: Growth inhibition of human ACHN cells after 48 hrs by sulforhodamine B assay; format: functional; method in brief: as §1
OVCAR-3 = test: Growth inhibition of human OVCAR-3 cells after 48 hrs by sulforhodamine B assay; format: functional; conditions: OVCAR-3, 48 h; method in brief: as §1
SF-295 = test: Growth inhibition of human SF295 cells after 48 hrs by sulforhodamine B assay; format: functional; conditions: SF-295, 48 h; method in brief: as §1
SF-268 = test: Growth inhibition of human SF268 cells after 48 hrs by sulforhodamine B assay; format: functional; conditions: SF-268, 48 h; method in brief: as §1
K562 = test: Growth inhibition of human K562 cells after 48 hrs by sulforhodamine B assay; format: functional; conditions: K562, 48 h; method in brief: as §1
CAKI-1 = test: Growth inhibition of human Caki1 cells after 48 hrs by sulforhodamine B assay; format: functional; conditions: CAKI-1, 48 h; method in brief: as §1
NCI-H460 = test: Growth inhibition of human NCI-H460 cells after 48 hrs by sulforhodamine B assay; format: functional; conditions: NCI-H460, 48 h; method in brief: as §1
SW-620 = test: Growth inhibition of human SW620 cells after 48 hrs by sulforhodamine B assay; format: functional; conditions: SW-620, 48 h; method in brief: as §2
SN12C = test: Growth inhibition of human SN12C cells after 48 hrs by sulforhodamine B assay; format: functional; method in brief: as §2
MDA-MB-231 = test: Growth inhibition of human MDA-MB-231 cells after 48 hrs by sulforhodamine B assay; format: functional; conditions: MDA-MB-231, 48 h; method in brief: as §1
HL-60(TB) = test: Growth inhibition of human HL-60(TB) cells after 48 hrs by sulforhodamine B assay; format: functional; conditions: HL-60, 48 h
Method in brief: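 NCI 60-cell-line screen protocol: cells exposed to compound at five 10-fold dilutions from 10^-4 to 10^-8 M for the last 48 h of a 72 h incubation. Sulforhodamine B protein assay estimated viability/growth. GI50 (50% growth inhibition) derived; where not reached or exceeded, reported as greater or less than the highest or lowest concentration tested.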

SK-MEL-28 = test: Growth inhibition of human SK-MEL-28 cells after 48 hrs by sulforhodamine B assay; format: functional; conditions: SK-MEL-28, 48 h; method in brief: as §1
U-251 = test: Growth inhibition of human U251 cells after 48 hrs by sulforhodamine B assay; format: functional; conditions: U-251, 48 h; method in brief: as §2

N#C/C(=C\N1CCN(C(=O)c2ccco2)C1=S)C(=O)c1ccccc1
GI50 (HCT-116): 9.1 µM | GI50 (EKVX): 17.8 µM | GI50 (OVCAR-8): 25.4 µM | GI50 (SK-OV-3): 37.4 µM | GI50 (DU-145): 5 µM | GI50 (MDA-MB-435): 11 µM | GI50 (T47D): 7.2 µM | GI50 (HOP-62): 22 µM | GI50 (MOLT-4): 43.7 µM | GI50 (SK-MEL-2): 3.7 µM | GI50 (HT-29): 30.5 µM | GI50 (SR): 2.8 µM | GI50 (M14): 14.9 µM | GI50 (SK-MEL-5): 8.3 µM | GI50 (786-0): 16.1 µM | GI50 (COLO 205): 23.2 µM | GI50 (HOP-92): 26.9 µM | GI50 [1]: 5.6 µM | GI50 (NCI-H322M): 23.4 µM | GI50 (UO-31): 10.2 µM | GI50 (RXF 393): 4.1 µM | GI50 (HCT-15): 5.7 µM | GI50 (Malme-3M): 30.7 µM | IC50 (MT4): 3 µM | GI50 (PC-3): 31.7 µM | GI50 (NCI-H23): 15.2 µM | GI50 (NCI-H522): 3.7 µM | GI50 (UACC-62): 12.9 µM | GI50 (OVCAR-4): 29.8 µM | GI50 (CCRF-CEM): 41.9 µM | GI50 (SNB-75): 68.2 µM | GI50 (LOX IMVI): 17.9 µM | GI50 (MCF7): 4.5 µM | GI50 (KM12): 6.5 µM | GI50 (SF-539): 2.2 µM | GI50 (BT-549): 7.8 µM | GI50 (TK-10): 10.5 µM | GI50 (IGROV-1): 19.4 µM | GI50 (SNB-19): 39.7 µM | GI50 (A549): 22 µM | GI50 (ACHN): 16.6 µM | GI50 (OVCAR-3): 18.2 µM | GI50 (SF-295): 43.6 µM | GI50 (SF-268): 31.2 µM | GI50 (K562): 5.5 µM | GI50 (CAKI-1): 12.5 µM | GI50 (NCI-H460): 9.5 µM | GI50 (SW-620): 5.9 µM | GI50 (SN12C): 8.6 µM | GI50 (MDA-MB-231): 13.7 µM | GI50 (HL-60(TB)): 31.5 µM | GI50 (SK-MEL-28): 28 µM | GI50 (U-251): 17 µM
